Arrestin-AP2 inh = human beta-arrestin and AP2 interaction inhibition; inhibition, % at 10 µM; 340,000 compounds, 0.31% hits; FITC-arrestin peptide / GST-AP2 beads, flow cytometry; AP2 beta2 appendage carries R879A mutation;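 active = inhibition above a set limit, near 3 SD of compounds lacking own fluorescence, cut at about 54% in these data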
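Material – AP2 appendage R879A on GSH beads · Buffer or medium – PBS with 0.05% Tween 20 and 0.1% BSA · Probe or stimulus – fluorescein-tagged arrestin peptide at 50 nM final · Incubation – compound with beads 12 min RT, then probe 1 h RT · Detection – high-throughput flow cytometry of beads, ex 488, em 535 nm · Evaluation – percent response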
GRK2 inh = blocks RNA aptamer binding to human GRK2 | bead flow cytometry, FAM-aptamer displacement from GRK2 | inhibition of aptamer binding, % at 10 µM | 330,000 compounds, 0.59% hits | AID 488847;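 active = inhibition of aptamer binding above 40%, roughly 3 SD of noise, on plates passing a quality check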;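 also: median bead fluorescence of bound FAM aptamer so fluorescent compounds give negative values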
Target sequence (P25098 whole entry, looked up): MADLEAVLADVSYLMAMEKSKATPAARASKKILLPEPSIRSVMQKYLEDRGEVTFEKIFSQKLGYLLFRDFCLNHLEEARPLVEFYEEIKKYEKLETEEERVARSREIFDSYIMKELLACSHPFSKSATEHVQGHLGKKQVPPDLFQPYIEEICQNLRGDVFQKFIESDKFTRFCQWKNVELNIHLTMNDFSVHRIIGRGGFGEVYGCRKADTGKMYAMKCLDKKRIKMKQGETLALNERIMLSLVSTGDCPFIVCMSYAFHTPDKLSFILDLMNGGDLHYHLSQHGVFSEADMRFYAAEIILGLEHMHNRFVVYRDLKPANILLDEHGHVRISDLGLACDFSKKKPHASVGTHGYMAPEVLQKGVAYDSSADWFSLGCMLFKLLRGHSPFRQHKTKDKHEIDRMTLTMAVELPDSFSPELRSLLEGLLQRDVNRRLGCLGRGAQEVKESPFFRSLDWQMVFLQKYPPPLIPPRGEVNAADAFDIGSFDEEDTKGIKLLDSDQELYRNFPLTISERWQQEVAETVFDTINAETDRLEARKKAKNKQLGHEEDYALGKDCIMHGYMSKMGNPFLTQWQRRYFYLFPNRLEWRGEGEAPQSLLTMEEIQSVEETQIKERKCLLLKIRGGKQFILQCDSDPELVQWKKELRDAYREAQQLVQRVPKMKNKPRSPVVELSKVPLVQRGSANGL
NTR1 ag = NTR1 (human) agonism. P30989. NTR1-U2OS beta-arrestin-GFP spot imaging, agonist mode. activation, % at 20 µM. 330,000 compounds, 0.17% hits. AID 493036;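 active = activation at or above 40% of the spot to cytoplasm intensity ratio, with at least 20 cells analyzed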
H9c2 TAG inh = triacylglycerol accumulation inhibition; H9c2 cells, Nile Red lipid (TAG) fluorescence; cells loaded with 200 µM oleic acid; AID 651582; inhibition, % at 12.5 µM; 230,000 compounds, 0.66% hits;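 active = pattern-corrected inhibition of lipid staining of at least 50% with the nuclear-stain viability signal not falling by more than 50%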
Hep lipid drop = hepatic lipid droplet formation modulation. 240,000 compounds, 0.4% hits. inhibition, % at 6.5 µM. AML12 mouse hepatocytes, oleate lipid droplets, BODIPY imaging;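 active = lipid droplet intensity inhibited by at least 50%, with more than 500 cells counted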
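Technique: fluorescence imaging, 20x objective, two fields per well / Assay system: AML12 hepatocytes (mouse) / Measure: % inhibition of lipid droplet signal / Doses: 6.5 µM single-point dosing / Incubation: overnight exposure / Reagent: 100 µM oleic acid challenge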
Beta2AR agonist = human beta-2 adrenergic receptor agonism by FAP; Am2.2-beta2AR cells, FAP receptor internalization, flow cytometry; response, % (concentration not given with the values); 340,000 compounds, 0.43% hits; AID 504454; P07550;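 active = response above a set limit, near 3 SD of response in nonfluorescent compounds, cut at about 42% in these data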
Beta2AR ag CP1 = agonists of human beta-2 adrenergic receptor | shares compounds with Beta2AR agonist | Am2.2-beta2AR cells, FAP surface receptor, flow cytometry; hits give low values | percent response (surface receptor), % at 10 µM | 1,100 compounds, 25% hits | AID 540358;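 active = surface receptor percent response at or below 58%, roughly 3 SD from nonfluorescent compounds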
FAP fluor counter = counter-screen for beta-2AR agonists: fluorescence in Am2.2 cells; shares compounds with Beta2AR agonist; FAP fluorogen flow cytometry, fluorescence counterscreen; hits give low values; calls only at 10 µM; 1,100 tested, under 10 active;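 active = percent response below a set limit in fluorescence channel 1 and below 50% in channel 8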
Large screens that a line does not name were inactive (follow-up assays come after a bar, where shown). A selection: hits, their analogues and other compounds. The true share with any hit is near 2%.

O=[N+]([O-])c1ccc(S(=O)(=O)c2cccc(C(F)(F)F)c2)nc1	Beta2AR agonist 56.7 (no result: Hep lipid drop) | Beta2AR ag CP1 24.2 | FAP fluor counter inactive
COc1ccccc1C(=O)Nc1ccnn1C1CCN(Cc2ccn[nH]2)CC1	none (no result: H9c2 TAG inh)
CN1CCN(c2cc(=O)n(C3CCCCC3)c(=O)[nH]2)CC1	none
CC(NCCc1ccc(O)cc1)C(O)c1ccc(O)cc1 (configuration not stated)	none | Beta2AR ag CP1 inactive | FAP fluor counter inactive
Cc1ccc(S(=O)(=O)NC(=O)C2(C)CCN2C(=O)CC2CCCCC2)nc1 (configuration not stated)	none (no result: Arrestin-AP2 inh, GRK2 inh, NTR1 ag, Hep lipid drop, Beta2AR agonist)
COc1ccc(CNC(=O)COC(=O)c2ccc(C)c(S(=O)(=O)N3CCOCC3)c2)cc1	none (no result: Hep lipid drop)
Cc1ccccc1N=C/C=C1/C=C(c2ccccc2)OC(C)(C)O1	Beta2AR agonist 42.6 (no result: H9c2 TAG inh) | Beta2AR ag CP1 inactive | FAP fluor counter inactive
CC(C)(C)c1ccc(C(=O)NCc2nnc(SCC(=O)NCC3CCCO3)o2)cc1 (configuration not stated)	none
CCOC(=O)c1c(S(=O)(=O)NCC(=O)NCc2ccccc2Cl)c(C)n(C)c1C	none (no result: H9c2 TAG inh)
CCOC(=O)Cn1nc(C)n(-c2ccc(C(C)(C)C)cc2)c1=O	Beta2AR agonist 51.0 (no result: Hep lipid drop) | Beta2AR ag CP1 inactive | FAP fluor counter inactive
CCN(CC)CCNC(=O)c1cc(-c2cccnc2)nc2ccc(S(=O)(=O)N3CCC(C)CC3)cc12	none (no result: H9c2 TAG inh) | Beta2AR ag CP1 inactive | FAP fluor counter inactive
CCCc1cc(=O)n2c(nc3ccccc32)[nH]1	Beta2AR agonist 67.8 | Beta2AR ag CP1 inactive | FAP fluor counter inactive
COc1ccc(C(=O)c2c(C)c3ccccc3n2CC(O)CNC(C)C)cc1 (configuration not stated)	Beta2AR agonist 44 | Beta2AR ag CP1 inactive | FAP fluor counter inactive
Cc1sc2ncnc(N3CCC(C(=O)N4CC(C)SC4=Nc4ccc(Cl)cc4)CC3)c2c1C (configuration not stated)	none (no result: GRK2 inh, NTR1 ag, Hep lipid drop)
CC(=O)c1cccc(S(=O)(=O)N2CCCC(c3nc(-c4ccc(C)o4)no3)C2)c1 (configuration not stated)	Beta2AR agonist 54 (no result: H9c2 TAG inh, Hep lipid drop) | Beta2AR ag CP1 inactive | FAP fluor counter inactive
O=C(Oc1ccc([N+](=O)[O-])cc1)C1CC(=O)N(c2ccc3c(c2)OCCO3)C1 (configuration not stated)	none (no result: Hep lipid drop)
COc1ccc(-c2nn(-c3ccccc3)cc2C(=O)N2c3ccc(C)cc3C3CN(C)CCC32)cc1 (configuration not stated)	Beta2AR agonist 70.5 (no result: Arrestin-AP2 inh) | Beta2AR ag CP1 inactive | FAP fluor counter inactive
CCOC(=O)COc1cccc2c(=O)n(CC(=O)NCc3ccc(F)cc3)ccc12	Beta2AR agonist 50.6 | Beta2AR ag CP1 inactive | FAP fluor counter inactive
C/C(=N\Nc1ccc(S(=O)(=O)Nc2ccccc2)cc1[N+](=O)[O-])c1ccncc1	none (no result: Arrestin-AP2 inh, H9c2 TAG inh, Beta2AR agonist)
Cn1ccnc1SCCNC(=O)CCc1nnc(CCc2ccccc2)o1	none
CCNC(=O)C1(C)CCCN(C(=O)c2cc(OC)ccc2Br)C1 (configuration not stated)	none (no result: Arrestin-AP2 inh, GRK2 inh, NTR1 ag, Hep lipid drop, Beta2AR agonist)
CCOC(=O)COc1cccc2c(=O)n(CC(=O)NCc3ccccc3)ccc12	none
O=C(c1cc(-c2ccc(Cl)cc2)n(-c2cc(Cl)ccc2Cl)n1)N1CCOCC1	Beta2AR agonist 61.6 (no result: H9c2 TAG inh, Hep lipid drop) | Beta2AR ag CP1 inactive | FAP fluor counter inactive
COc1ccc(C(O)c2ncc(-c3cccc(OCc4ccccc4)c3)[nH]2)cc1F (configuration not stated)	none (no result: Arrestin-AP2 inh, GRK2 inh, NTR1 ag, Hep lipid drop, Beta2AR agonist)
CCOC(=O)N(C)c1c(CC)nc2c(OCCC3CCCCC3)cccn12	none (no result: Arrestin-AP2 inh, GRK2 inh, NTR1 ag, Hep lipid drop, Beta2AR agonist)
C[C@@H](NCCc1ccc(O)cc1)[C@@H](O)c1ccc(O)cc1	none (no result: Hep lipid drop) | Beta2AR ag CP1 inactive | FAP fluor counter inactive
Cc1c(NC(=O)C(C)OC(=O)c2ccc(NC(=O)CC#N)cc2)c(=O)n(-c2ccccc2)n1C (configuration not stated)	none (no result: Hep lipid drop)
Cc1cc(N/N=C/c2ccc(O)cc2O)nc(-c2ccccc2O)n1	none (no result: NTR1 ag, H9c2 TAG inh)
CCCCNc1c(-c2ccc(OC)c(Sc3ccc(OC)cc3)c2)nc2cnccn12	none (no result: Hep lipid drop)
Cc1csc(=O)n1CC(=O)OCC(=O)c1c(N)n(C)c(=O)n(C)c1=O	none (no result: Hep lipid drop)
O=C(N/N=C/c1cc(Br)ccc1OC(=O)c1ccc(Br)cc1)c1ccncc1	none (no result: H9c2 TAG inh)
c1ccc(CSc2nnnn2-c2cccc3ccccc23)nc1	Beta2AR agonist 43.3 (no result: Hep lipid drop) | Beta2AR ag CP1 38.9 | FAP fluor counter inactive
CCC1CCCCN1CCCNC(=O)c1ccc(/C=C2/Sc3ccccc3NC2=O)cc1 (configuration not stated)	Beta2AR agonist 44 (no result: H9c2 TAG inh) | Beta2AR ag CP1 inactive | FAP fluor counter inactive
